Results reported in ChEMBL document CHEMBL1949496, “Synthesis of [¹⁸F]-labeled (2-(2-fluoroethoxy)ethyl)triphenylphosphonium cation as a potential agent for myocardial imaging using positron emission tomography” (Bioorg Med Chem Lett, 2012).

Columns and labels:
Kidney [1] = assay: Biodistribution in BALB/c mouse kidney at 7.4 MBq, iv after 120 mins by gamma counting; format: ADME, organism-based; settings: in vivo, 2 h
Procedure, shortened: (§1)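 Tracer given intravenously to BALB/c mice; animals sampled at 10, 30, 60 and 120 min after injection. Organ radioactivity expressed as percentage of injected dose per gram of tissue (% ID/g), n = 12.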

Bone [2] = assay: Biodistribution in BALB/c mouse bone at 7.4 MBq, iv after 60 mins by gamma counting; format: ADME, organism-based, Bone element; settings: in vivo, 1 h; procedure, shortened: as §1
Intestine [3] = assay: Biodistribution in BALB/c mouse intestine at 7.4 MBq, iv after 30 mins by gamma counting; format: ADME, organism-based; settings: in vivo, 0.5 h; procedure, shortened: as §1
Heart [4] = assay: Biodistribution in BALB/c mouse heart at 7.4 MBq, iv after 10 mins by gamma counting; format: ADME, organism-based; settings: in vivo; procedure, shortened: as §1
Nucleic Acid [5] = assay: Ratio of drug level in BALB/c mouse heart to liver at 7.4 MBq, iv after 30 mins by gamma counter; format: ADME, organism-based; settings: in vivo, 0.5 h
Procedure, shortened: (§2)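 Normal BALB/c mice were given the 18F tracer by i.v. injection. Tissues were sampled at 10, 30, 60 and 120 min. Activity is expressed as % injected dose per gram of tissue (n = 12), and organ ratios were taken from these values.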

Nucleic Acid [6] = assay: Ratio of drug level in BALB/c mouse heart to blood at 7.4 MBq, iv after 120 mins by gamma counter; format: ADME, organism-based; settings: other tissue, 2 h; procedure, shortened: as §2
Heart [7] = assay: Biodistribution in BALB/c mouse heart at 7.4 MBq, iv after 60 mins by gamma counting; format: ADME, organism-based; settings: in vivo, 1 h; procedure, shortened: as §1
Blood [8] = assay: Biodistribution in BALB/c mouse blood at 7.4 MBq, iv after 120 mins by gamma counting; format: ADME, organism-based; settings: in vivo, 2 h; procedure, shortened: as §1
Nucleic Acid [9] = assay: Ratio of drug level in BALB/c mouse heart to blood at 7.4 MBq, iv after 10 mins by gamma counter; format: ADME, organism-based; settings: other tissue; procedure, shortened: as §2
Muscle tissue = assay: Biodistribution in BALB/c mouse normal muscle at 7.4 MBq, iv after 120 mins by gamma counting; format: ADME, organism-based; settings: in vivo, 2 h; procedure, shortened: as §1
Lung [10] = assay: Biodistribution in BALB/c mouse lung at 7.4 MBq, iv after 120 mins by gamma counting; format: ADME, organism-based; settings: in vivo, 2 h; procedure, shortened: as §1
Lung [11] = assay: Biodistribution in BALB/c mouse lung at 7.4 MBq, iv after 60 mins by gamma counting; format: ADME, organism-based; settings: in vivo, 1 h; procedure, shortened: as §1
Blood [12] = assay: Biodistribution in BALB/c mouse blood at 7.4 MBq, iv after 60 mins by gamma counting; format: ADME, organism-based; settings: in vivo, 1 h; procedure, shortened: as §1
Pancreas [13] = assay: Biodistribution in BALB/c mouse pancreas at 7.4 MBq, iv after 30 mins by gamma counting; format: ADME, organism-based; settings: in vivo, 0.5 h; procedure, shortened: as §1
Spleen [14] = assay: Biodistribution in BALB/c mouse spleen at 7.4 MBq, iv after 120 mins by gamma counting; format: ADME, organism-based; settings: in vivo, 2 h; procedure, shortened: as §1
Nucleic Acid [15] = assay: Ratio of drug level in BALB/c mouse heart to lung at 7.4 MBq, iv after 60 mins by gamma counter; format: ADME, organism-based; settings: in vivo, 1 h; procedure, shortened: as §2
Heart [16] = assay: Biodistribution in BALB/c mouse heart at 7.4 MBq, iv after 120 mins by gamma counting; format: ADME, organism-based; settings: in vivo, 2 h; procedure, shortened: as §1
Lung [17] = assay: Biodistribution in BALB/c mouse lung at 7.4 MBq, iv after 30 mins by gamma counting; format: ADME, organism-based; settings: in vivo, 0.5 h; procedure, shortened: as §1
Bone [18] = assay: Biodistribution in BALB/c mouse bone at 7.4 MBq, iv after 30 mins by gamma counting; format: ADME, organism-based, Bone element; settings: in vivo, 0.5 h; procedure, shortened: as §1
Kidney [19] = assay: Biodistribution in BALB/c mouse kidney at 7.4 MBq, iv after 60 mins by gamma counting; format: ADME, organism-based; settings: in vivo, 1 h; procedure, shortened: as §1
Intestine [20] = assay: Biodistribution in BALB/c mouse intestine at 7.4 MBq, iv after 120 mins by gamma counting; format: ADME, organism-based; settings: in vivo, 2 h; procedure, shortened: as §1
Nucleic Acid [21] = assay: Ratio of drug level in BALB/c mouse heart to liver at 7.4 MBq, iv after 120 mins by gamma counter; format: ADME, organism-based; settings: in vivo, 2 h; procedure, shortened: as §2
Liver [22] = assay: Biodistribution in BALB/c mouse liver at 7.4 MBq, iv after 10 mins by gamma counting; format: ADME, organism-based; settings: in vivo; procedure, shortened: as §1
Bone [23] = assay: Biodistribution in BALB/c mouse bone at 7.4 MBq, iv after 120 mins by gamma counting; format: ADME, organism-based, Bone element; settings: in vivo, 2 h; procedure, shortened: as §1
Spleen [24] = assay: Biodistribution in BALB/c mouse spleen at 7.4 MBq, iv after 60 mins by gamma counting; format: ADME, organism-based; settings: in vivo, 1 h; procedure, shortened: as §1
Spleen [25] = assay: Biodistribution in BALB/c mouse spleen at 7.4 MBq, iv after 10 mins by gamma counting; format: ADME, organism-based; settings: in vivo; procedure, shortened: as §1
Blood [26] = assay: Biodistribution in BALB/c mouse blood at 7.4 MBq, iv after 10 mins by gamma counting; format: ADME, organism-based; settings: in vivo; procedure, shortened: as §1
[27] = Octanol-NaCl aqueous solution partition coefficient, log P of the compound after 20 mins by gamma counting; format: physicochemical
[28] = Metabolic stability in human serum assessed as compound remaining at 0.37 MBq after 4 hrs by TLC analysis; format: ADME, cell-free; settings: read-out: Stability
Procedure, shortened: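 Analysed on ITLC-sg strips developed in methylene chloride:methanol (9:2 v/v), and the strips were scanned on an automatic TLC scanner.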

Intestine [29] = assay: Biodistribution in BALB/c mouse intestine at 7.4 MBq, iv after 60 mins by gamma counting; format: ADME, organism-based; settings: in vivo, 1 h; procedure, shortened: as §1
Pancreas [30] = assay: Biodistribution in BALB/c mouse pancreas at 7.4 MBq, iv after 10 mins by gamma counting; format: ADME, organism-based; settings: in vivo; procedure, shortened: as §1
Liver [31] = assay: Biodistribution in BALB/c mouse liver at 7.4 MBq, iv after 60 mins by gamma counting; format: ADME, organism-based; settings: in vivo, 1 h; procedure, shortened: as §1

[18F]CCOCC[P+](c1ccccc1)(c1ccccc1)c1ccccc1
Drug uptake (Kidney [1]): 9.28 % ID/g | Drug uptake (Bone [2]): 2.44 % ID/g | Drug uptake (Intestine [3]): 8.52 % ID/g | Drug uptake (Heart [4]): 35.23 % ID/g | Ratio (Nucleic Acid [5]): 8.05 | Ratio (Nucleic Acid [6]): > 102 | Drug uptake (Heart [7]): 19.96 % ID/g | Drug uptake (Blood [8]): 0.24 % ID/g | Ratio (Nucleic Acid [9]): > 55 | Drug uptake (Muscle tissue): 3.2 % ID/g | Drug uptake (Lung [10]): 5.55 % ID/g | Drug uptake (Lung [11]): 4.01 % ID/g | Drug uptake (Blood [12]): 0.23 % ID/g | Drug uptake (Pancreas [13]): 5.96 % ID/g | Drug uptake (Spleen [14]): 1.23 % ID/g | Ratio (Nucleic Acid [15]): 5.05 | Drug uptake (Heart [16]): 24.27 % ID/g | Drug uptake (Lung [17]): 5.18 % ID/g | Drug uptake (Bone [18]): 2.35 % ID/g | Drug uptake (Kidney [19]): 16.86 % ID/g | Drug uptake (Intestine [20]): 2.66 % ID/g | Ratio (Nucleic Acid [21]): 19.16 | Drug uptake (Liver [22]): 3.57 % ID/g | Drug uptake (Bone [23]): 2.28 % ID/g | Drug uptake (Spleen [24]): 1.95 % ID/g | Drug uptake (Spleen [25]): 3.35 % ID/g | Drug uptake (Blood [26]): 0.64 % ID/g | logP at 20 min [27]: 0.89 | remaining at 4 h, 0.37 MBq [28]: > 95% | Drug uptake (Intestine [29]): 4.67 % ID/g | Drug uptake (Pancreas [30]): 8.8 % ID/g | Drug uptake (Liver [31]): 2.03 % ID/g
